Laboratory results taken from ChEMBL document CHEMBL4376814, “Novel cyclin-dependent kinase 9 (CDK9) inhibitor with suppression of cancer stemness activity against non-small-cell lung cancer” (Eur J Med Chem, 2019).
The source made the active and inactive calls. No cut-off for these calls is given here.

Tests used:
[1] = test system: A549; test: Induction of apoptosis in human A549 cells assessed as late apoptotic cells at 0.5 uM after 48 hrs by AnnexinV-FITC/PI staining-based flow cytometric analysis (reference value: 7.66%); assay type: functional
[2] = test system: NCI-H1299; test: Induction of apoptosis in human H1299 cells assessed as early apoptotic cells at 0.5 uM after 48 hrs by AnnexinV-FITC/PI staining-based flow cytometric analysis (reference value: 0.248%); assay type: functional
[3] = test system: A549; test: Inhibition of tumorsphere formation in human A549 cells assessed as reduction in side population ratio at 0.25 to 1 uM by PI/Hoechst 33342 staining based flow cytometry; assay type: functional, cell-based
[4] = test system: NCI-H1299; test: Downregulation of OCT4 in human H1299 cells at 0.25 to 1 uM by Western blot analysis; assay type: functional, cell-based
[5] = Intrinsic clearance in human liver microsomes at 2 uM in presence of NADPH measured up to 1 hr by HPLC analysis; assay type: ADME, Microsome
[6] = biological target: Myosin light chain kinase, smooth muscle (Homo sapiens) (UniProt Q15746); test: Inhibition of recombinant human MLCK (1425 to 1771 residues) at 1 uM using calmodulin as substrate measured after 40 mins in presence of [gamma33P]ATP by scintillation counting method relative to control
[7] = biological target: CDK7/Cyclin H/MNAT1 (Homo sapiens) (UniProt P51946+P50613+P51948); test: Inhibition of human full length recombinant CDK7/cyclinH/MAT1 at 1 uM using peptide as substrate incubated for 40 mins in presence of [gamma-33P]ATP at by radiometric assay relative to control; assay type: protein-complex assay
[8] = biological target: [Pyruvate dehydrogenase (acetyl-transferring)] kinase isozyme 2, mitochondrial (Homo sapiens) (UniProt Q15119); test: Inhibition of human PDHK2 at 1 uM by radiometric method relative to control
Outline: (§1)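 Percent inhibition of kinase activity at a single compound concentration, measured by the outsourced Eurofins KinaseProfiler panel. Values are the mean of two independent experiments.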

[9] = test system: Phosphorylase b kinase gamma catalytic chain, liver/testis isoform (Homo sapiens), P15735 [F290L]; test: Inhibition of recombinant human PhKG2 F290L mutant (1 to 301 residues) at 1 uM using KKLNRTLSFAEPG as substrate measured after 40 mins in presence of [gamma33P]ATP by scintillation counting method relative to control
[10] = biological target: Tyrosine-protein kinase CSK (Homo sapiens) (UniProt P41240); test: Inhibition of recombinant full-length human CSK at 1 uM using poly(Glu, Tyr) 4:1 as substrate measured after 40 mins in presence of [gamma33P]ATP by scintillation counting method relative to control
Outline: (§2)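 Single-point inhibition at 1 µM was measured in the Eurofins KinaseProfiler panel. Values are the mean of two independent experiments.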

[11] = biological target: Dual specificity tyrosine-phosphorylation-regulated kinase 1A (Homo sapiens) (UniProt Q13627); test: Inhibition of recombinant full-length human DYRK1A at 1 uM using RRRFRPASPLRGPPK as substrate measured after 40 mins in presence of [gamma33P]ATP by scintillation counting method relative to control
[12] = test system: Eukaryotic elongation factor 2 kinase (Homo sapiens), O00418 [H23R]; test: Inhibition of recombinant human EEF2K H23R mutant (2 to end residues) at 1 uM using RKKFGESEKTKTKEFL as substrate measured after 40 mins in presence of [gamma33P]ATP by scintillation counting method relative to control
[13] = biological target: Tyrosine-protein kinase Fer (Homo sapiens) (UniProt P16591); test: Inhibition of recombinant human FER (541 to end residues) at 1 uM using KKKSPGEYVNIEFG as substrate measured after 40 mins in presence of [gamma33P]ATP by scintillation counting method relative to control
[14] = test system: Proto-oncogene tyrosine-protein kinase receptor Ret (Homo sapiens), P07949 [V804M]; test: Inhibition of human Ret V804M mutant (658 to end residues) at 1 uM using KKKVSRSGLYRSPSMPENLNRPR as substrate measured after 40 mins in presence of [gamma33P]ATP by scintillation counting method relative to control; outline: as §1
[15] = biological target: Mitogen-activated protein kinase 14 (Homo sapiens) (UniProt Q16539); test: Inhibition of recombinant full-length human SAPK2a at 1 uM using myelin basic protein as substrate measured after 40 mins in presence of [gamma33P]ATP by scintillation counting method relative to control
[16] = biological target: Mitogen-activated protein kinase 11 (Homo sapiens) (UniProt Q15759); test: Inhibition of recombinant full-length human SAPK2b at 1 uM using myelin basic protein as substrate measured after 40 mins in presence of [gamma33P]ATP by scintillation counting method relative to control
[17] = biological target: Mitogen-activated protein kinase 12 (Homo sapiens) (UniProt P53778); test: Inhibition of recombinant full-length human SAPK3 at 1 uM using myelin basic protein as substrate measured after 40 mins in presence of [gamma33P]ATP by scintillation counting method relative to control
[18] = biological target: Fibroblast growth factor receptor 4 (Homo sapiens) (UniProt P22455); test: Inhibition of recombinant human FGFR4 (442 to 755 residues) at 1 uM using poly(Glu, Tyr) 4:1 as substrate measured after 40 mins in presence of [gamma33P]ATP by scintillation counting method relative to control
[19] = biological target: Tyrosine-protein kinase HCK (Homo sapiens) (UniProt P08631); test: Inhibition of recombinant human activated HCK (230 to 497 residues) at 1 uM using GGMEDIYFEFMGGKKK as substrate measured after 40 mins in presence of [gamma33P]ATP by scintillation counting method relative to control
[20] = biological target: Insulin receptor (Homo sapiens) (UniProt P06213); test: Inhibition of recombinant human activated IR (1005 to 1310 residues) at 1 uM using KKKSPGEYVNIEFG as substrate measured after 40 mins in presence of [gamma33P]ATP by scintillation counting method relative to control
[21] = test system: Angiopoietin-1 receptor (Homo sapiens), Q02763 [Q939H,Q940H,R849W]; test: Inhibition of human Tie2 Q939H/Q940H/R849W mutant (771 to end residues) at 1 uM using EFPIYDFLPAKKK as substrate measured after 40 mins in presence of [gamma33P]ATP by scintillation counting method relative to control; outline: as §2
[22] = biological target: BDNF/NT-3 growth factors receptor (Homo sapiens) (UniProt Q16620); test: Inhibition of recombinant human TRKB (455 to end residues) at 1 uM using poly(Glu, Tyr) 4:1 as substrate measured after 40 mins in presence of [gamma33P]ATP by scintillation counting method relative to control
[23] = biological target: Tau-tubulin kinase 2 (Homo sapiens) (UniProt Q6IQ55); test: Inhibition of recombinant human TTBK2 (1 to 331 residues) at 1 uM using casein as substrate measured after 40 mins in presence of [gamma33P]ATP by scintillation counting method relative to control
[24] = organism: Homo sapiens; test: Inhibition of recombinant full-length human PI3K p120gamma R459Q mutant at 1 uM using phosphatidylinositol-4, 5-bisphosphate as substrate measured after 40 mins by fluorescence assay relative to control

Tyrosine-protein kinase Fer (Homo sapiens), sequence (P16591 whole entry, looked up): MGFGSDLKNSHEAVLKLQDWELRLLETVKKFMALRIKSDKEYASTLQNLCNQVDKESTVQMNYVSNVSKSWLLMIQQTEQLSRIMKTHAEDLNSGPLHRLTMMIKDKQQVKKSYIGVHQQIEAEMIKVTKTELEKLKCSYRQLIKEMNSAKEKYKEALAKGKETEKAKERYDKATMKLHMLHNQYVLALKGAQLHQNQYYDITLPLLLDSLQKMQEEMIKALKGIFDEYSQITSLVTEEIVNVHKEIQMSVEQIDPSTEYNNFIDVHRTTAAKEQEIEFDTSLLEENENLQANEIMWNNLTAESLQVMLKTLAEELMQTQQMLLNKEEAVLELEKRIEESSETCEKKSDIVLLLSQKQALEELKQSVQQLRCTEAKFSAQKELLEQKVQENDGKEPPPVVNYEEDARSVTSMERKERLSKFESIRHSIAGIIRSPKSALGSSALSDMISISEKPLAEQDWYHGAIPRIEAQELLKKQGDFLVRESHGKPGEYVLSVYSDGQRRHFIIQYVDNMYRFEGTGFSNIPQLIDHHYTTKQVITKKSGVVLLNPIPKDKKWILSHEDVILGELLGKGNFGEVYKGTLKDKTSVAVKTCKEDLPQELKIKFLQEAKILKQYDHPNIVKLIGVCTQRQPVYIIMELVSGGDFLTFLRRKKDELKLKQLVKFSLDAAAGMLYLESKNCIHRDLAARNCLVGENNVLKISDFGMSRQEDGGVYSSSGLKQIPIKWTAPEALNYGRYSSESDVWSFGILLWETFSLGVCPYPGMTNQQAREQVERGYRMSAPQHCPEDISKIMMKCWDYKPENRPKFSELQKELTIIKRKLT
Mitogen-activated protein kinase 14 (Homo sapiens), sequence (Q16539 whole entry): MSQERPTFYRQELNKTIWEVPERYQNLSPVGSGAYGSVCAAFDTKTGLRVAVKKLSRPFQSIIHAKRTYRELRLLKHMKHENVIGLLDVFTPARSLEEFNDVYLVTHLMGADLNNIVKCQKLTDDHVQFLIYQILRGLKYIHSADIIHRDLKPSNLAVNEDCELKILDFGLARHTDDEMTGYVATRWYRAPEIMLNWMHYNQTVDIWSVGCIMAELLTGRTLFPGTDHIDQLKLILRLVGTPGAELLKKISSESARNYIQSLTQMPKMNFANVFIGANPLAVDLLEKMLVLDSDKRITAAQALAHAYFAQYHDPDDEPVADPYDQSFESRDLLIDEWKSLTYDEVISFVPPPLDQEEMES
Proto-oncogene tyrosine-protein kinase receptor Ret (Homo sapiens), P07949 [V804M], sequence (P07949 whole entry V804M): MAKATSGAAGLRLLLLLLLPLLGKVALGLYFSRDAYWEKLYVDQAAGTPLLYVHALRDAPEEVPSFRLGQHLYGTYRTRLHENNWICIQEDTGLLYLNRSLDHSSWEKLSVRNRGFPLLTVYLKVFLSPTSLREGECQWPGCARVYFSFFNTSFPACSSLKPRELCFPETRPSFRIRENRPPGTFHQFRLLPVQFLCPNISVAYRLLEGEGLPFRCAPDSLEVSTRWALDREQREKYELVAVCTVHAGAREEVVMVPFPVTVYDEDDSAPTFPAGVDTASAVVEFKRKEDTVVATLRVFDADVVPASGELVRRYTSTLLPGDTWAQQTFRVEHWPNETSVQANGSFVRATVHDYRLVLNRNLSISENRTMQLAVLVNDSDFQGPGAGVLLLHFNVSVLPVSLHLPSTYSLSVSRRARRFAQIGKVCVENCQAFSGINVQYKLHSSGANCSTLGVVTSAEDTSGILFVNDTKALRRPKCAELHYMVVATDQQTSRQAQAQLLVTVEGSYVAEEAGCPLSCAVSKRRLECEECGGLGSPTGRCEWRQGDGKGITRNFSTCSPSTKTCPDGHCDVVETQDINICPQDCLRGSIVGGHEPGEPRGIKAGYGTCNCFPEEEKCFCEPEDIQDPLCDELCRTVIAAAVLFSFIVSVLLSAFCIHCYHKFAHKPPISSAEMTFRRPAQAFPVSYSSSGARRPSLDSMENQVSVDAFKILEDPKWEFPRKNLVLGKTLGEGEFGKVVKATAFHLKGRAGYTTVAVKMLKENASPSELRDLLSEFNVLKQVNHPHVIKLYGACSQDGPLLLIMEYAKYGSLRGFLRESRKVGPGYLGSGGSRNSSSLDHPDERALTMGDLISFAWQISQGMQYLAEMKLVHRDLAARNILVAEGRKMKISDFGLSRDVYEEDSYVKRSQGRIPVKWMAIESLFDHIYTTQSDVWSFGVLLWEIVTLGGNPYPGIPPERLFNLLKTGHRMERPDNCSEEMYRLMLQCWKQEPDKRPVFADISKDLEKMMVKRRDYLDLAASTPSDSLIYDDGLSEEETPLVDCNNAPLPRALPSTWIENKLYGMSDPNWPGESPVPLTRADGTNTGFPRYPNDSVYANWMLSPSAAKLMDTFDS
Tyrosine-protein kinase CSK (Homo sapiens), sequence (P41240 2-450 limits assumed): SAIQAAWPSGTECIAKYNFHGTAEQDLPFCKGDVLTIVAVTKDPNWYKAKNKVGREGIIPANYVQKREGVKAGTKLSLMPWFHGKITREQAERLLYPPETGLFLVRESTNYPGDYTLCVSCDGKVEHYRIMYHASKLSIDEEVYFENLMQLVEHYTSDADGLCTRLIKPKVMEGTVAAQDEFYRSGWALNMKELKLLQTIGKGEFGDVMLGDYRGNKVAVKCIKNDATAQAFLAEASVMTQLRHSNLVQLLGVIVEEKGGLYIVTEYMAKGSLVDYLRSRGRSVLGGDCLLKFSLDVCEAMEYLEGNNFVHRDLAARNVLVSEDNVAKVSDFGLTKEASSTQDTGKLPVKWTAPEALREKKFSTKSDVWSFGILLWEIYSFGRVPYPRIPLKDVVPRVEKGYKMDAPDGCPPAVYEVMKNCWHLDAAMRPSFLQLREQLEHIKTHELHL
Mitogen-activated protein kinase 12 (Homo sapiens), sequence (P53778 whole entry, the tested form may be a part): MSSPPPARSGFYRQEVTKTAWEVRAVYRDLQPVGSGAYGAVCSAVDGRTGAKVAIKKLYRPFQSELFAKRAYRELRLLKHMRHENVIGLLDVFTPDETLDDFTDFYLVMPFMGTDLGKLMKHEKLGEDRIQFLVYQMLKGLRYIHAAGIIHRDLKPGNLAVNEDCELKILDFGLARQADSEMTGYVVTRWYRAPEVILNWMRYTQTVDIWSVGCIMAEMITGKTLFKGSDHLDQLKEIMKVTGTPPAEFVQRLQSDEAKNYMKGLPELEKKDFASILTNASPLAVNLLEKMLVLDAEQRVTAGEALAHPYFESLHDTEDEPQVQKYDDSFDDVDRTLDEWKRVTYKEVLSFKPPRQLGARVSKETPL
Phosphorylase b kinase gamma catalytic chain, liver/testis isoform (Homo sapiens), P15735 [F290L], sequence (P15735 whole entry F290L, the tested form may be a part, canonical isoform): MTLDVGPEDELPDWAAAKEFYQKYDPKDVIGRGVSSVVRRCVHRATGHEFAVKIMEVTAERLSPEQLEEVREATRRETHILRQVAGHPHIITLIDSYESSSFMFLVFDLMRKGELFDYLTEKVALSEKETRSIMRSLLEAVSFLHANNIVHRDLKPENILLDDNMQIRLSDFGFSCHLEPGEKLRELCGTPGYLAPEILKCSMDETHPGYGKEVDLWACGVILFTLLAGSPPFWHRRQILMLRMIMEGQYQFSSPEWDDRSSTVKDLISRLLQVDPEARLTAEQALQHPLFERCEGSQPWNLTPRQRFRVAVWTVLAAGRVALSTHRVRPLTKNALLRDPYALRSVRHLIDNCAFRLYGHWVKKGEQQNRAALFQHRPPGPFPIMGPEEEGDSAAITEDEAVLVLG
BDNF/NT-3 growth factors receptor (Homo sapiens), sequence (Q16620 32-822 limits assumed): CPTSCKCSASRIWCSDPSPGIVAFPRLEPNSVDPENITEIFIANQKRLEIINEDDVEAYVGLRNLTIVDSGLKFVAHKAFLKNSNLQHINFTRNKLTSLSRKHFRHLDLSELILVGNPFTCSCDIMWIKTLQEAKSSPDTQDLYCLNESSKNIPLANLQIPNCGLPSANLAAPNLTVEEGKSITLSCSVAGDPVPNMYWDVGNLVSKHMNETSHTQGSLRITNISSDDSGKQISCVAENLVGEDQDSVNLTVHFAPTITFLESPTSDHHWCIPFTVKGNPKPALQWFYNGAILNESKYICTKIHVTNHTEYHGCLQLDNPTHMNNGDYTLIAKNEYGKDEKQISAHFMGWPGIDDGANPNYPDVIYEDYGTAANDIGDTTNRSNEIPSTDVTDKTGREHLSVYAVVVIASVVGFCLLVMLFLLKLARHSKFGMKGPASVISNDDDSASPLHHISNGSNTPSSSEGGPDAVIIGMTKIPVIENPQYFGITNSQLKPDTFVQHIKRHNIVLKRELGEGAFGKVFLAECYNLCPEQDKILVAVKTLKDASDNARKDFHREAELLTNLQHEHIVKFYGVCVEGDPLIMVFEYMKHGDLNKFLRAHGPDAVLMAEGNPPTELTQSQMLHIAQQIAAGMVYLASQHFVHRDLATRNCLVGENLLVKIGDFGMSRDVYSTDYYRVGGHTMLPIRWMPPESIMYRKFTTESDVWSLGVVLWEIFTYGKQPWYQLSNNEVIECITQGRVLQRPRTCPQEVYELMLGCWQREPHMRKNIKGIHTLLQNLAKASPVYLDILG
Eukaryotic elongation factor 2 kinase (Homo sapiens), O00418 [H23R], sequence (O00418 whole entry H23R): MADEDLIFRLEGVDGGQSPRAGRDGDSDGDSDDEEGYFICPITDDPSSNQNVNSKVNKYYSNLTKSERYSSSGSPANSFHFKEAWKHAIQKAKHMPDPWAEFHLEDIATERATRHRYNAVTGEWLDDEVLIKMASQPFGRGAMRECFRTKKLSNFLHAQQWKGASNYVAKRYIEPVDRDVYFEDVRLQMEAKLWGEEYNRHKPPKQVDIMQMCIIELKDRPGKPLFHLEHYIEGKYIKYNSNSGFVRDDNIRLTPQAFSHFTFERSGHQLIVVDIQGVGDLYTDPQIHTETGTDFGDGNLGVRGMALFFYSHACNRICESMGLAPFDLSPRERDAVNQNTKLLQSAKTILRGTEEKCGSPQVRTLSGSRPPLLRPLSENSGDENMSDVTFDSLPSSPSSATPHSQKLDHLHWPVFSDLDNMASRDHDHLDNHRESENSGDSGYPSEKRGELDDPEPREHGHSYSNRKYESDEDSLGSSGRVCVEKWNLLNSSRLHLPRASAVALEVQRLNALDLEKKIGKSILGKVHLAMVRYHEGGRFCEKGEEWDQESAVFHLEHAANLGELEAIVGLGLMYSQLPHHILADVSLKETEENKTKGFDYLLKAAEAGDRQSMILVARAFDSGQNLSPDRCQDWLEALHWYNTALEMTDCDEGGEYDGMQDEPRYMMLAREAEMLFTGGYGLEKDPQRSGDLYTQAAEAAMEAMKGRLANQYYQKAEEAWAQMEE

CN(C)C(=O)c1cc2cnc(Nc3ccc(NC(=O)CCCCCCCN=C=S)cc3)nc2n1C1CCCC1
Activity [1]: 13.8% | Activity [2]: 0.758% | inhibition [3]: Active | Activity [4]: Active | CLH [5]: 70 µL/min/mg | inhibition [6]: 5% | inhibition [7]: 55% | inhibition [8]: -10% | inhibition [9]: 28% | inhibition [10]: 1% | inhibition [11]: 2% | inhibition [12]: -10% | inhibition [13]: 7% | inhibition [14]: 58% | inhibition [15]: 20% | inhibition [16]: 27% | inhibition [17]: 4% | inhibition [18]: -2% | inhibition [19]: 5% | inhibition [20]: -7% | inhibition [21]: 12% | inhibition [22]: 92% | inhibition [23]: -5% | inhibition [24]: 14%
